6 compounds from ChEMBL document CHEMBL2407014, “Suberoylanilide hydroxamic acid, a histone deacetylase inhibitor, induces the production of anti-inflammatory cyclodepsipeptides from Beauveria felina” (J Nat Prod, 2013) can be followed below.

Data set [1] can be described thus: Antiinflammatory activity in human neutrophils assessed as inhibition of FMLP-induced elastase release treated 5 mins before FMLP addition. Format: functional, cell-based. To be noted: Neutrophil. The essentials:
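Neutrophils (6 × 10⁵/mL) with MeO-Suc-Ala-Ala-Pro-Val-p-nitroanilide substrate (100 μM), equilibrated 37 °C 2 min, compound 5 min, then activated with FMLP (100 nM)/cytochalasin B (0.5 μg/mL). Absorbance at 405 nm monitored continuously; results as percentage of initial elastase rate; IC50 as concentration giving 50% inhibition.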

Data set [2] is described as follows: Cytotoxicity against human neutrophils by LDH release assay. Format: cell-based. To be noted: neutrophil. For orientation: LDH in the medium is a marker of cell lysis.
Data set [3] is described as follows: Antiinflammatory activity in human neutrophils assessed as inhibition of FMLP-induced superoxide anion production treated 5 mins before FMLP addition measured after 10 mins. In kind it is functional, cell-based. Conditions: Neutrophil. In outline:
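Neutrophils from healthy adult donors' venous blood (dextran sedimentation, Ficoll centrifugation), with 0.5 mg/mL ferricytochrome c and 1 mM Ca²⁺, equilibrated 37 °C 2 min, compound 5 min, cytochalasin B (1 μg/mL) 3 min, then FMLP 100 nM for 10 min. SOD-inhibitable (100 U/mL) ferricytochrome c reduction read continuously at 550 nm; IC50 as 50% inhibition concentration.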

Starred links: 1 amine or outer side, 2 acyl side, 3 side chain; linkers in the order of their positions; H or OH if unused. Non-standard residues stand in square brackets, D forms with d. Residues, ends and D or L forms follow the SMILES beside them. ξ: configuration not given here. X1 = C[C@H]1CCN([*:1])[C@@H]1C(=O)[*:2]; X2 = CC1CCN([*:1])[C@@H]1C(=O)[*:2]; Hica(2S) = CC(C)C[C@H](O)C(=O)O; ξLac(3-iPr) = CC(C)CC(O)C(=O)O; NMeV = CN[C@H](C(=O)O)C(C)C; βAla = NCCC(=O)O

With `CC(C)CC1OC(=O)CCNC(=O)[C@H](C(C)C)N(C)C(=O)[C@H](C(C)C)N(C)C(=O)[C@H](Cc2ccccc2)NC(=O)[C@@H]2CCCN2C1=O` (stereo not given in full) [ISARIDIN E] (cyclo(F[NMeV][NMeV][βAla][ξLac(3-iPr)]P)), the concentration for half-maximal inhibition (IC50) – broadly, the concentration at which inhibition is half-maximal – is 12.8 µM in data set [1] and 12.2 µM in data set [3]. Also, in data set [2], the Activity result is on record as “Non-toxic”.

As for `CC(C)C[C@@H]1OC(=O)CCNC(=O)[C@H](C(C)C)N(C)C(=O)[C@H](C(C)C)NC(=O)[C@H](Cc2ccccc2)NC(=O)[C@@H]2[C@@H](C)CCN2C1=O` (cyclo(FV[NMeV][βAla][Hica(2S)][X1])), the half-maximal inhibitory concentration (IC50) in data set [1] was 10 µM; in data set [3] it was 10.9 µM. Besides, the Activity entry in data set [2] is “Non-toxic”.

Consider `O=c1c(-c2ccc(O)cc2)coc2cc(O)cc(O)c12` [GENISTEIN], for which the IC50 came out at 6.72 µM in data set [1] and 0.69 µM in data set [3].

With `CC(C)CC1OC(=O)CCNC(=O)[C@H](C(C)C)N(C)C(=O)[C@H](C(C)C)N(C)C(=O)[C@H](Cc2ccccc2)NC(=O)[C@@H]2C(C)CCN2C1=O` (stereo not given in full) [ISARIDIN C2] (cyclo(F[NMeV][NMeV][βAla][ξLac(3-iPr)][X2])), the concentration for half-maximal inhibition (IC50) in data set [1] turned out to be 12.1 µM; in data set [3], 10.1 µM. For the same compound, in data set [2], the Activity result is given as “Non-toxic”.

In the case of `CC(C)C[C@@H]1OC(=O)CCNC(=O)[C@H](C(C)C)N(C)C(=O)[C@H](C(C)C)NC(=O)[C@H](Cc2ccccc2)NC(=O)[C@@H]2CCCN2C1=O` (cyclo(FV[NMeV][βAla][Hica(2S)]P)), the Activity entry in data set [2] was “Non-toxic”. In data set [3], the concentration for half-maximal inhibition (IC50) came out at 10 µM.

On to `CC[C@H](C)[C@@H]1NC(=O)[C@@H]2[C@@H](C)CCN2C(=O)[C@@H](CC(C)C)OC(=O)CCNC(=O)[C@H](C)N(C)C(=O)[C@H](C(C)C)N(C)C1=O` [ROSEOCARDIN], for which the 50% inhibitory concentration (IC50) in data set [1] was 15.1 µM. Also, in data set [2], the Activity entry is “Non-toxic”.
